# Data from ChEMBL document CHEMBL1143121, “Is adamantane a suitable substituent to pre-organize the acid orientation in E-selectin antagonists?” (Bioorg Med Chem, 2008).
# Target: T1, E-selectin (Homo sapiens) (UniProt P16581)
# T1 sequence (whole entry): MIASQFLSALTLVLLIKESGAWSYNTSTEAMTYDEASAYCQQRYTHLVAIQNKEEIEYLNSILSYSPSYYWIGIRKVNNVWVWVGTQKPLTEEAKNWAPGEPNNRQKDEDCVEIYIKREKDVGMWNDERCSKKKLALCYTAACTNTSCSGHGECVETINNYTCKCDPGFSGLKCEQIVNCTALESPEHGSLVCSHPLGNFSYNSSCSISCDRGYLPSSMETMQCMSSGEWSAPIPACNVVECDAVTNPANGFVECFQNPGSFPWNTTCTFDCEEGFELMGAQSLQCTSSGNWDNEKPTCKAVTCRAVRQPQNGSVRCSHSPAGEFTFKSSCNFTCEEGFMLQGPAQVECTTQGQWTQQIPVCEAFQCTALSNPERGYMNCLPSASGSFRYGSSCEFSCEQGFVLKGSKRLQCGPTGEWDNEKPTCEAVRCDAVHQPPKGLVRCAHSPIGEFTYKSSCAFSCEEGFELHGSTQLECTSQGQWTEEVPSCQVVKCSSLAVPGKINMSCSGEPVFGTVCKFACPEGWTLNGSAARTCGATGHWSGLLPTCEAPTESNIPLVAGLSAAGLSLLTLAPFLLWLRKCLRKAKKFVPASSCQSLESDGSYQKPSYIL
# Assay: Binding affinity to E-selectin relative to (2S,4S,5R,6R)-5-acetamido-2-((2R,3S,4S,5R,6R)-3,5-dihydroxy-2-(hydroxymethyl)-6-((1R,2R)-2-((2S,3S,4R,5S,6S)-3,4,5-trihydroxy-6-methyl-tetrahydro-2H-pyran-2-yloxy)cyclohexyloxy)-tetrahydro-2H-pyran-4-yloxy)-4-hydroxy-6-((1R,2R)-1,2,3-trihydroxypropyl)-tetrahydro-2H-pyran-2-carboxylic acid
# Method in brief: (§1)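 Competitive binding ELISA against E-selectin, run by a previously published procedure. A reference antagonist was included in the assay for relative comparison. The acid test compounds were purified by size exclusion chromatography to remove traces of polyanionic ion-exchange resin that could give false positives.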
row,SMILES,Activity
1,C[C@@H]1O[C@@H](O[C@@H]2CCCC[C@H]2O[C@@H]2O[C@H](CO)[C@H](O)[C@H](O[C@H](CC3CCCCC3)C(=O)O)[C@H]2O)[C@@H](O)[C@H](O)[C@@H]1O,> 10
2,C[C@@H]1O[C@@H](O[C@@H]2CCCC[C@H]2O[C@@H]2O[C@H](CO)[C@H](O)[C@H](O[C@H](CC34CC5CC(CC(C5)C3)C4)C(=O)O)[C@H]2O)[C@@H](O)[C@H](O)[C@@H]1O,> 10
3,C[C@@H]1O[C@@H](O[C@@H]2CCCC[C@H]2O[C@@H]2O[C@H](CO)[C@H](O)[C@H](O[C@@H](CC34CC5CC(CC(C5)C3)C4)C(=O)O)[C@H]2O)[C@@H](O)[C@H](O)[C@@H]1O,0.32

# The remaining lines, values ahead:
row,Activity,SMILES
1,> 10,C[C@@H]1O[C@@H](O[C@@H]2CCCC[C@H]2O[C@@H]2O[C@H](CO)[C@H](O)[C@H](O[C@H](C)C(=O)O)[C@H]2O)[C@@H](O)[C@H](O)[C@@H]1O
2,> 10,C[C@@H]1O[C@@H](O[C@@H]2CCCC[C@H]2O[C@@H]2O[C@H](CO)[C@H](O)[C@H](OCC(=O)O)[C@H]2O)[C@@H](O)[C@H](O)[C@@H]1O
3,2.4,C[C@H](O[C@H]1[C@@H](O)[C@@H](CO)O[C@@H](O[C@@H]2CCCC[C@H]2O[C@@H]2O[C@@H](C)[C@@H](O)[C@@H](O)[C@@H]2O)[C@@H]1O)C(=O)O
4,> 10,C[C@@H]1O[C@@H](O[C@@H]2CCCC[C@H]2O[C@@H]2O[C@H](CO)[C@H](O)[C@H](O[C@H](Cc3ccccc3)C(=O)O)[C@H]2O)[C@@H](O)[C@H](O)[C@@H]1O
5,0.15,C[C@@H]1O[C@@H](O[C@@H]2CCCC[C@H]2O[C@@H]2O[C@H](CO)[C@H](O)[C@H](O[C@@H](CC3CCCCC3)C(=O)O)[C@H]2O)[C@@H](O)[C@H](O)[C@@H]1O
6,0.6,C[C@@H]1O[C@@H](O[C@@H]2CCCC[C@H]2O[C@@H]2O[C@H](CO)[C@H](O)[C@H](O[C@@H](Cc3ccccc3)C(=O)O)[C@H]2O)[C@@H](O)[C@H](O)[C@@H]1O

# Target: T2, E-selectin (Homo sapiens, UniProt P16581)
# T2 sequence (P16581 whole entry): T1 sequence (whole entry)
# Assay: Binding affinity to E-selectin
# Method in brief: as §1
row,SMILES,IC50
1,CC(=O)N[C@H]1[C@H]([C@H](O)[C@H](O)CO)O[C@@](O[C@H]2[C@@H](O)[C@@H](CO)O[C@@H](O[C@@H]3CCCC[C@H]3O[C@@H]3O[C@@H](C)[C@@H](O)[C@@H](O)[C@@H]3O)[C@@H]2O)(C(=O)O)C[C@@H]1O,600 µM
2,CC(=O)N[C@@H]1[C@@H](O[C@@H]2O[C@@H](C)[C@@H](O)[C@@H](O)[C@@H]2O)[C@H](O[C@@H]2O[C@H](CO)[C@H](O)[C@H](O[C@]3(C(=O)O)C[C@H](O)[C@@H](NC(C)=O)[C@H]([C@H](O)[C@H](O)CO)O3)[C@H]2O)[C@@H](CO)O[C@H]1O,1000 µM
